A selection: hits, their analogues and other compounds. The true share with any hit is near 4.7%.
ADAM10 inh: human ADAM10 inhibitors, primary screen, biochemical, QFRET, HTS | actives 0.62% (n = 370,000) | recombinant ADAM10, EDANS/DABCYL FRET peptide cleavage, 3 h | Disintegrin and metalloproteinase domain-containing protein 10 (Homo sapiens), O14672 | AID 720582, 2013 | inhibition, % at 7 µM;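 active = inhibition above a per-campaign cutoff equal to the mean of compounds falling between control-based bounds plus 3 SD, cut at about 20% in these data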;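 note: 0% = DMSO wells while the 100% control is not disclosed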
ADAM17 inh: ADAM17 inhibitors, primary screen, biochemical, QFRET | inhibition, % at 6.95 µM | Disintegrin and metalloproteinase domain-containing protein 17 (Homo sapiens), P78536 | recombinant ADAM17, EDANS/DABCYL FRET peptide cleavage | actives 0.83% (n = 370,000) | AID 720648, 2013;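 active = inhibition above the mean of compounds lying between control limits plus 3 SD, set per campaign, cut at about 8.5% in these data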;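 note: 0% = DMSO-only wells as the low control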
Target sequence (P78536 215-824 limits assumed): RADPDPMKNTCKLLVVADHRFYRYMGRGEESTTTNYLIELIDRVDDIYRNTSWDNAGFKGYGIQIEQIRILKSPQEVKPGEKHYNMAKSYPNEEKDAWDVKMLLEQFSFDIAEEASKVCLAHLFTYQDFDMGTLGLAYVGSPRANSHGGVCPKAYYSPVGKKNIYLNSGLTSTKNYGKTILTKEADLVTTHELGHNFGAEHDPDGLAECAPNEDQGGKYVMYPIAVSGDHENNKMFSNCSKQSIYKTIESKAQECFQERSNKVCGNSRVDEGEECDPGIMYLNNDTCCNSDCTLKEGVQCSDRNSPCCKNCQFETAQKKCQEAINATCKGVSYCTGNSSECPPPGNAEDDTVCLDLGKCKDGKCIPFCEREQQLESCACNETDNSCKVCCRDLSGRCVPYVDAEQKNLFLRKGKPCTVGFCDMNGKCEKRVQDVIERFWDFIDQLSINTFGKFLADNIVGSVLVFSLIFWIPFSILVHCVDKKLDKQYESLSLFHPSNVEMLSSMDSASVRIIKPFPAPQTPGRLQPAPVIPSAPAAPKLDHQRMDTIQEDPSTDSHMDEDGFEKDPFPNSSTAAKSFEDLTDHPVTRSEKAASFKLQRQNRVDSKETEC
SKN-1 block: suppressors of acrylamide-induced Pgst-4::GFP reporter in worms, primary screen, SKN-1 inhibitor project, whole organism, uHTS, GFP/RFP fluorescence ratio, strain VP596; C. elegans VP596 Pgst-4::GFP/RFP ratio, 24 h; inhibition, % at 21.8 µM; actives 0.49% (n = 360,000); AID 624304, 2012;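 active = interference check ratio from 0.5 to 1.5 plus GFP to RFP signal ratio inhibition reaching or exceeding a fixed threshold, cut at about 30% in these data, passing the limit was not always enough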
MT1-MMP act inh: blockers of MT1-MMP proenzyme processing, primary screen, HT1080 RFP-PRO-GFP cells, GFP/RFP fluorescence; actives 0.061% (n = 360,000); GFP/RFP ratio fluorescence, overnight; percent of plate control window, DMSO zero; GFP/RFP ratio change, % at 20 µM; Matrix metalloproteinase-14 (Homo sapiens), P50281;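 active = GFP/RFP ratio change of at least 30% with cell ATP level not reduced by more than half and red fluorescence within 50% of control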
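Compound: 20 µM single dose, 1% DMSO / System: HT1080 RFP-PRO-GFP cells / Controls: DMSO and RFP-L50D-GFP cell wells / Read-out basis: GFP/RFP fluorescence ratio / Schedule: overnight compound exposure at 37 °C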
GRIN3A LBD mod: binders of NR3A ligand-binding domain, primary screen, biophysical, differential scanning fluorimetry, uHTS; NR3A LBD differential scanning fluorimetry, Tm shift; 0% = protein alone, 100% = glycine-bound protein; Tm shift relative to glycine control, % at 25 µM; actives 2.5% (n = 340,000); AID 1259313, 2017;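 active = melting temperature shift of at least 10% of the positive control shift, at one fixed dose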
MPTP inh: mitochondrial permeability transition pore inhibitors, primary screen, biochemical, isolated mouse mitochondria, absorbance; Ca2+ swelling absorbance, 30 min; actives 1.4% (n = 360,000); inhibition, % at 10 µM;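 active = inhibition of 50% or more, scaled per plate between neutral and stimulator controls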;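 note: 0% = DMSO wells given calcium and 100% = 1 mM EGTA wells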
Starred values were filed as active, the others as inactive; i = inactive; . = no result shown.

SMILES	ADAM10 inh	ADAM17 inh	SKN-1 block	MT1-MMP act inh	GRIN3A LBD mod	MPTP inh
Oc1ccccc1-c1nc(/C=C/c2ccccc2)nn1-c1ccccc1	-3	1	6	-4	-5	2
Cc1ccc(NC(=O)c2nc[nH]c2C(=O)NCCN(CCNC(=O)c2[nH]cnc2C(=O)Nc2ccc(C)cc2)CCNC(=O)c2[nH]cnc2C(=O)Nc2ccc(C)cc2)cc1	-1	-2	12	-8	16*	1
Cc1cc(O)c(-c2cc(C(=O)Nc3cccnc3)[nH]n2)cc1C	-13	-8	-2	4	27*	5
Cc1cccc(NC(=O)C2=C(O)c3ccccc3N(C)S2(=O)=O)c1	-44	-12	-21	8	-3	0
CC(=O)c1ccc(-c2ccc(C(=O)Nc3nc(-c4ccccn4)cs3)o2)cc1	-361	-77	5	7	11*	-2
COc1ccc(CNC(=O)NCCc2c[nH]c3ccccc23)cc1	3	2	8	5	-6	1
CCSC1=N/C(=C\c2cccc(F)c2)C(=O)S1	-6	0	18	0	15*	0
CC(C)CN(C(=O)c1ccc(F)cc1F)c1c(N)n(CC(C)C)c(=O)[nH]c1=O	-2	-3	5	2	-2	1
Cc1ccsc1/C=N/Nc1nc2ccccc2s1	-6	4	4	-9	24*	8
COc1ccc(N2CCN(C(=O)COC(=O)c3ccc(OC(F)F)cc3)CC2)cc1	-3	0	6	3	2	0
CCCCCCC1C(C#N)=C(N)OC2=C1C(=O)CC(C)(C)C2 (centres undefined)	-6	-4	-9	-2	44*	-1
CCOC(=O)N1CCN(c2ncnc3c2[nH]c2ccc(OC)cc23)CC1	i	-154	-16	.	0	0
Cc1cc(N/N=C/c2ccc(O)cc2)c2cccc(C)c2n1	-9	-5	13	-1	12*	2
COc1ccc(CCNC(=O)c2cccs2)cc1	-5	-3	13	3	31*	0
CC(=O)c1cccc(NS(=O)(=O)c2csc(C(N)=O)c2)c1	6	-2	-16	5	-1	-2
COc1cc(/C=C/c2nc3ccccc3s2)cc(OC)c1O	-22	-9	21	-110	0	2
CN(C)c1ccc(/C=C/c2nc3ccccc3s2)cc1	-6	-3	27	-64	11*	1
COc1cc2cc(CN(Cc3cccs3)C(=S)Nc3ccc(C)cc3)c(=O)[nH]c2cc1OC	-133	-49	16	-11	12*	1
COc1ccc(-c2csc(NC(=S)NC(=O)c3ccc(S(=O)(=O)N(C)C)cc3)n2)cc1OC	-2	-3	8	1	-14	1
COc1ccc(/C=N/Nc2ccc([N+](=O)[O-])cc2)cc1O	14	-1	11	-11	27*	2
O=C(NCc1cn2ccccc2n1)c1ccco1	-5	-1	-1	1	-4	-2
N/C(=N\OC(=O)c1ccoc1)c1ccc(Br)cc1	2	0	63*	2	-6	0
COc1cc(N)c2ncccc2c1Cl	-33	-7	24	0	8	0
CC(=O)c1cccc(NC(=O)CCS(=O)(=O)c2cccc3nsnc23)c1	-1	-5	-12	-1	0	1
CCOC(=O)N1CCN(C(=O)CSc2nnc(-c3cccc(OC)c3)o2)CC1	-5	-4	26	4	-2	-2
SMILES	ADAM10 inh	ADAM17 inh	SKN-1 block	MT1-MMP act inh	GRIN3A LBD mod	MPTP inh
COc1ccc(CN2CCNC(=O)C2CC(=O)N2CCCN(C(C)=O)CC2)cc1OC (centres undefined)	5	-5	11	-1	1	-1
Cc1cc(N)c(NC2=CC(=O)CC(C)(C)C2)cc1C	-70	-23	2	3	-1	0
O=C(Nc1cccnc1)OC1CCCCC1	-3	-3	5	5	0	-4
Cc1ccc(-c2nc3ccccc3[nH]2)cc1NC(=O)c1ccco1	-12	-2	9	1	-1	-2
CN1CCN(C2=C(Cl)C(=O)N(c3ccc(Cl)c(Cl)c3)C2=O)CC1	.	.	4	-2	-3	0
Clc1ccc(Cn2ncc3c(N4CCCC4)ncnc32)cc1	-1	-4	-5	3	0	-1
O=C1CC(N2CCC(c3nc4ccccc4o3)CC2)C(=O)N1c1cc(Cl)cc(Cl)c1 (centres undefined)	8	2	22	8	0	7
COc1ccc(/C=N/NC(=O)c2nnn(-c3nonc3N)c2C)cc1OC	-3	1	20	2	.	-1
CCOC(=O)C1C(C(=O)OCC)C2C(=O)C3C(C(=O)OCC)C(C(=O)OCC)C3C(=O)C12 (centres undefined)	2	-1	-6	5	.	0
O=[N+]([O-])c1cc(C(F)(F)F)ccc1NCCc1c[nH]c2ccccc12	19	8	19	6	29*	11
Cn1cccc1C(=O)NCC1CCCCC1	5	-3	-3	-2	-1	0
CNC(=O)[C@@]1(Cc2ccccc2)C=C[C@@H](C)N1C(=O)OC	-3	-4	9	-4	1	0
COc1ccc(C(=O)O/N=C(\N)c2ccc(Cl)cc2)cc1	-4	0	-11	-1	21*	-1
CCN1CCN(CCC(=O)Nc2ccc(Br)cc2)CC1	-5	0	15	4	10*	-2
COc1ccc(-c2cc(C(=O)OCC(=O)Nc3ccc4c(c3)OCO4)c3ccccc3n2)cc1	-121	-40	8	5	15*	9
Cc1ccc(Cn2c(SCC(=O)N3CC(=O)Nc4ccccc43)nc3ccccc3c2=O)cc1	16	8.9*	18	-24	-4	2
CCOc1cc(CNc2ccc(O)cc2)ccc1OCc1ccc(Cl)cc1Cl	.	.	41*	8	-8	-1
CCOC(=O)N1CCN(S(=O)(=O)c2ccc(C(=O)N(CCCN(C)C)c3nc4ccc(Cl)cc4s3)cc2)CC1	3	0	-15	2	2	2
